Measured values from ChEMBL document CHEMBL3045405, “Enantioselective oxidative damage of chiral pesticide dichlorprop to maize” (J Agric Food Chem, 2011).

What was measured:
[1] = Phytotoxicity against Zea mays (maize) assessed as inhibition of seed germination at 0.05 mg/L and at 27 degC in the dark for 3 days; conditions: in vivo
[2] = Phytotoxicity against Zea mays (maize) assessed as inhibition of fresh weight at 0.05 mg/L and at 25 degC/20 degC day/night temperature 14 hr photoperiod for 3 days; assay type: organism-based; conditions: in vivo
Outline: (§1)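 Maize seeds were surface-sterilized in 3% H2O2 for 10 min and germinated on moist filter paper at 27 °C in the dark. Seedlings were exposed to (rac)-, (S)- or (R)-DCPP in sterile deionized water (0–1.0 mg L-1), with solutions renewed daily, at 80% relative humidity and repositioned daily. Fresh weight, root length and shoot height were compared with the water control after 3 days.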

[3] = Phytotoxicity against Zea mays (maize) assessed as inhibition of root length at 0.1 mg/L and at 25 degC/20 degC day/night temperature 14 hr photoperiod for 3 days; assay type: organism-based; conditions: in vivo
Outline: as §1

[4] = Phytotoxicity against Zea mays (maize) assessed as inhibition of seed germination at 0.02 mg/L and at 27 degC in the dark for 3 days; conditions: in vivo
[5] = Phytotoxicity against Zea mays (maize) assessed as inhibition of root length at 0.5 mg/L and at 25 degC/20 degC day/night temperature 14 hr photoperiod for 3 days; assay type: organism-based; conditions: in vivo
Outline: as §1

[6] = Phytotoxicity against Zea mays (maize) assessed as inhibition of seed germination at 0.1 mg/L and at 27 degC in the dark for 3 days; conditions: in vivo
[7] = Phytotoxicity against Zea mays (maize) assessed as inhibition of root length at 0.02 mg/L and at 25 degC/20 degC day/night temperature 14 hr photoperiod for 3 days; assay type: organism-based; conditions: in vivo
Outline: as §1

[8] = Phytotoxicity against Zea mays (maize) assessed as inhibition of shoot height at 0.05 mg/L and at 25 degC/20 degC day/night temperature 14 hr photoperiod for 3 days; assay type: organism-based; conditions: in vivo
Outline: as §1

[9] = Phytotoxicity against Zea mays (maize) assessed as inhibition of fresh weight at 0.5 mg/L and at 25 degC/20 degC day/night temperature 14 hr photoperiod for 3 days; assay type: organism-based; conditions: in vivo
Outline: as §1

Zea mays [10] = assay: Induction of hydroxyl radical production in Zea mays (maize) root assessed as ROS adducts formation at 1 mg/L measured after 3 days by EPR analysis; assay type: organism-based; conditions: in vivo, 72 h
Outline: (§2)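 Roots of maize exposed for 3 days were rinsed in ice-cold 0.1 M CaCl2. Under nitrogen, 0.5 g was homogenized with 1.0 mL of fresh 100 mM PBN in DMSO, incubated 37 °C for 15 min, and centrifuged 4500 rpm, 3 min, 4 °C. Signal expressed relative to control.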

Zea mays [11] = assay: Induction of SOD activity in Zea mays (maize) root at 0.02 mg/L measured after 3 days; assay type: organism-based; conditions: in vivo, 72 h
Outline: (§3)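 Maize roots after 3 days' exposure to DCPP enantiomers (0–1.0 mg L-1, test solutions renewed daily). Fresh roots (1.0 g) homogenized on ice in 0.05 M sodium phosphate buffer pH 7.8 with 1% (w/v) polyvinylpyrrolidone, then centrifuged 10 000 rpm, 10 min, 4 °C. The supernatant was used for enzyme assays, with protein by Bradford (BSA standard). Mean ± SEM of three replicate cultures.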

[12] = Phytotoxicity against Zea mays (maize) assessed as inhibition of shoot height at 1 mg/L and at 25 degC/20 degC day/night temperature 14 hr photoperiod for 3 days; assay type: organism-based; conditions: in vivo
Outline: as §1

[13] = Phytotoxicity against Zea mays (maize) assessed as inhibition of shoot height at 0.1 mg/L and at 25 degC/20 degC day/night temperature 14 hr photoperiod for 3 days; assay type: organism-based; conditions: in vivo
Outline: as §1

[14] = Phytotoxicity against Zea mays (maize) assessed as inhibition of root length at 1 mg/L and at 25 degC/20 degC day/night temperature 14 hr photoperiod for 3 days; assay type: organism-based; conditions: in vivo
Outline: as §1

[15] = Phytotoxicity against Zea mays (maize) assessed as inhibition of shoot height at 0.5 mg/L and at 25 degC/20 degC day/night temperature 14 hr photoperiod for 3 days; assay type: organism-based; conditions: in vivo
Outline: as §1

[16] = Phytotoxicity against Zea mays (maize) assessed as inhibition of root length at 0.05 mg/L and at 25 degC/20 degC day/night temperature 14 hr photoperiod for 3 days; assay type: organism-based; conditions: in vivo
Outline: as §1

[17] = Phytotoxicity against Zea mays (maize) assessed as inhibition of fresh weight at 0.1 mg/L and at 25 degC/20 degC day/night temperature 14 hr photoperiod for 3 days; assay type: organism-based; conditions: in vivo
Outline: as §1

Zea mays [18] = assay: Induction of POD activity in Zea mays (maize) root at 0.1 mg/L measured after 3 days; assay type: organism-based; conditions: in vivo, 72 h
Outline: as §3

[19] = Phytotoxicity against Zea mays (maize) assessed as inhibition of shoot height at 0.02 mg/L and at 25 degC/20 degC day/night temperature 14 hr photoperiod for 3 days; assay type: organism-based; conditions: in vivo
Outline: as §1

[20] = Phytotoxicity against Zea mays (maize) assessed as inhibition of seed germination at 0.5 mg/L and at 27 degC in the dark for 3 days; conditions: in vivo
[21] = Phytotoxicity against Zea mays (maize) assessed as inhibition of fresh weight at 1 mg/L and at 25 degC/20 degC day/night temperature 14 hr photoperiod for 3 days; assay type: organism-based; conditions: in vivo
Outline: as §1

[22] = Phytotoxicity against Zea mays (maize) assessed as inhibition of fresh weight at 0.02 mg/L and at 25 degC/20 degC day/night temperature 14 hr photoperiod for 3 days; assay type: organism-based; conditions: in vivo
Outline: as §1

[23] = Phytotoxicity against Zea mays (maize) assessed as inhibition of seed germination at 1 mg/L and at 27 degC in the dark for 3 days; conditions: in vivo
Zea mays [24] = assay: Induction of hydroxyl radical production in Zea mays (maize) root assessed as PBN adducts formation at 1 mg/L measured after 3 days by EPR analysis; assay type: organism-based; conditions: in vivo, 72 h
Outline: as §2

Zea mays [25] = assay: Induction of POD activity in Zea mays (maize) root at 0.02 mg/L measured after 3 days; assay type: organism-based; conditions: in vivo, 72 h
Outline: as §3

Zea mays [26] = assay: Induction of POD activity in Zea mays (maize) root at 0.05 mg/L measured after 3 days; assay type: organism-based; conditions: in vivo, 72 h
Outline: as §3

Compound	inhibition at 72 h, 0.05 mg/L [1] [%]	inhibition at 72 h, 0.05 mg/L [2] [%]	inhibition at 72 h, 0.1 mg/L [3] [%]	inhibition at 72 h, 0.02 mg/L [4] [%]	inhibition at 72 h, 0.5 mg/L [5] [%]	inhibition at 72 h, 0.1 mg/L [6] [%]	inhibition at 72 h, 0.02 mg/L [7] [%]	inhibition at 72 h, 0.05 mg/L [8] [%]	inhibition at 72 h, 0.5 mg/L [9] [%]	Activity (Zea mays [10])	Activity (Zea mays [11])	inhibition at 72 h, 1 mg/L [12] [%]	inhibition at 72 h, 0.1 mg/L [13] [%]	inhibition at 72 h, 1 mg/L [14] [%]	inhibition at 72 h, 0.5 mg/L [15] [%]	inhibition at 72 h, 0.05 mg/L [16] [%]	inhibition at 72 h, 0.1 mg/L [17] [%]	inhibition at 72 h, 0.02 mg/L [19] [%]	inhibition at 72 h, 0.5 mg/L [20] [%]	inhibition at 72 h, 1 mg/L [21] [%]	also measured
C[C@H](Oc1ccc(Cl)cc1Cl)C(=O)O [(S)-DICHLORPROP]	4.75	2.94	22.7	2.1	34.9	9.67	11.4	3.12	30.2	Toxic	Non-toxic	30.6	6.28	39.9	15.9	17.3	9.5	2.06	11.4	38.1	Activity (Zea mays [18]): Toxic; inhibition at 72 h, 0.02 mg/L [22]: 2.12%; inhibition at 72 h, 1 mg/L [23]: 21.9%; Activity (Zea mays [24]): Toxic
C[C@@H](Oc1ccc(Cl)cc1Cl)C(=O)O [(R)-DICHLORPROP]	10.7	14.8	26.6	6.64	38.4	16.1	14.3	5.27	36.7	Toxic	Toxic	36.7	8.61	42	20.7	23.5	24.6	3.52	34.9	42.7	Activity (Zea mays [25]): Toxic; inhibition at 72 h, 0.02 mg/L [22]: 5.76%; inhibition at 72 h, 1 mg/L [23]: 41.4%; Activity (Zea mays [24]): Toxic
CC(Oc1ccc(Cl)cc1Cl)C(=O)O (racemic) [RAC-DICHLORPROP]	8.38	4.28	24.5	3.57	36.7	12.2	12.7	4.02	31.3	Toxic	Non-toxic	31.1	7.9	40.1	17.6	19.3	10	2.14	21.4	39.7	Activity (Zea mays [26]): Toxic; inhibition at 72 h, 0.02 mg/L [22]: 2.75%; inhibition at 72 h, 1 mg/L [23]: 31.7%; Activity (Zea mays [24]): Toxic
